Source: PubChem BioAssay
PGC1a acetyl inh = modulators of PGC1a acetylation; U2OS PGC1a acetylation, AlphaScreen anti-acetyl-lysine; with virally co-expressed GCN5 acetyltransferase; inhibition, % at 15.6 µM; 350,000 compounds, 0.17% hits; AID 651687;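 active = every replicate shows inhibition of at least 40%; inconclusive = mean inhibition at least 40% but some replicate below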
EWS-Fli inh = inhibitors of EWS/Fli oncoprotein transcriptional activity. 350,000 compounds, 0.67% hits. AID 651661. inhibition, % at 12.6 µM. A673 NR0B1-luciferase reporter, viability-normalised;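 active = mean inhibition of at least 50% after viability correction, with every replicate also passing that limit; inconclusive = mean reaches 50% but only one of two replicates passes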;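 also: firefly luciferase signal divided by Alamar Blue viability fluorescence both relative to DMSO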
PAX8 inh HTS = PAX8 transcriptional activity inhibition; 360,000 compounds, 1.2% hits; inhibition, % at 12.6 µM; RMG-I TPO-luciferase reporter, SteadyGlo, 24 h; AID 652154;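 active = mean replicate inhibition at least 60% with every replicate also reaching 60%; inconclusive = only one of the two criteria is met; inactive = mean below 60% and not all replicates reaching 60%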;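 also: luciferase light reporting Pax8 driven TPO promoter activity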
INS-1E GSIS act = primary screen for activators of insulin secretion dependent on glucose, INS-1E cells, GLuc reporter luminescence; AID 743287; 370,000 compounds, 0.61% hits; INS-1E GLuc reporter insulin secretion, 2-3 h; activation, % at 16.6 µM;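 active = lowest replicate activation of at least 40%, so every replicate reaches that level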
MLL AF4-AF9 inh = MLL-AF4/AF9 protein interaction inhibition; inhibition, % at 10 µM; P42568; 350,000 compounds, 0.47% hits; AlphaScreen, biotin-AF4 peptide binding to FLAG-AF9;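 active = every replicate reaching a set inhibition limit, whatever the replicate mean, cut at about 25% in these data; inconclusive = mean inhibition reaches that limit but some replicates miss it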
Target sequence (P42568 whole entry, looked up): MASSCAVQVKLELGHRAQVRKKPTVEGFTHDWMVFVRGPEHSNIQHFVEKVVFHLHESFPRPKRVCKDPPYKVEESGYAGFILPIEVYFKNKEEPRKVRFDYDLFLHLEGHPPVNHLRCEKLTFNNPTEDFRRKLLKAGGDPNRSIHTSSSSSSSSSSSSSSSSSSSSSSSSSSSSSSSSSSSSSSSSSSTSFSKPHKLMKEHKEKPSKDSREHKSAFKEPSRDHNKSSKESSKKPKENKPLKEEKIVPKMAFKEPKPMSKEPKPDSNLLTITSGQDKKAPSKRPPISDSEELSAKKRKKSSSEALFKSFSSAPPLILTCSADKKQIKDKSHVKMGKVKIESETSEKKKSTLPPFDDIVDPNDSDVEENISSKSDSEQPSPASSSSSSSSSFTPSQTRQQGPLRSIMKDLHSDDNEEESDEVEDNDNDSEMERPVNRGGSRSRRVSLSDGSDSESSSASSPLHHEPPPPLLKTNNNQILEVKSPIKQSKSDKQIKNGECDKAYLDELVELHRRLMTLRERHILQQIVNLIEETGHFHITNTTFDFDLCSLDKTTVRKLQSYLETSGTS
Xi reactivation = reactivates the inactive X chromosome in mouse fibroblasts. XiGFP mouse fibroblasts, % GFP-positive cells imaging, 3 d; cells co-treated with 5-aza-dC sensitizer; scaled so ellipticine positive control = 100%. activation, % at 7.58 µM. 360,000 compounds, 0.055% hits;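 active = mean normalized replicate activation at least 10% and every replicate at or above 10%; inconclusive = only one of the two criteria met; inactive = mean below 10% and not all replicates reach 10%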
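Schedule: 3 d treatment, 15 min room-temperature fixation; system: 68-5-11 XiGFP fibroblast line; buffer or medium: DMEM plus 5-aza-dC sensitizer; control set: ellipticine 6 µM positive control; compound: one concentration, pinned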
Numbers stand for hits; i = inactive; ? = inconclusive; nt = no result shown; + = active, no number. Only some compounds are listed: those with a hit (about 2.1% of all), similar ones and a draw of the others.

SMILES	PGC1a acetyl inh	EWS-Fli inh	PAX8 inh HTS	INS-1E GSIS act	MLL AF4-AF9 inh	Xi reactivation
Cc1ccc(S(=O)(=O)CCC(=O)c2ccc(F)cc2)cc1	nt	nt	96	i	i	i
Cc1ccccc1-c1ccc([C@H]2[C@@H](CO)N3CCCCN(C(=O)Nc4cccc(F)c4)C[C@H]23)cc1	i	67.0	99.9	nt	i	nt
FC(F)(F)c1cc(CCN2CCNC[C@@H]2CC2CCCCC2)cc(C(F)(F)F)c1	i	55	i	+	i	i
COc1cc(OC)cc(C(=O)NC(=S)Nc2ccc3c4c(cccc24)CC3)c1	i	nt	nt	i	nt	nt
Cc1nc2ccccc2c2oc(C(=O)N3CCCC(C)C3)cc12 (centres undefined)	i	i	i	46	i	i
C[C@H](CO)N1C[C@H](C)[C@H](CN(C)S(=O)(=O)c2ccccc2)OCCCC[C@H](C)Oc2ccc(NS(=O)(=O)c3ccc(F)cc3)cc2C1=O	i	i	63	i	i	i
CN1C(=S)N(c2ccccc2)C(=O)/C1=C/c1cccs1	nt	nt	i	68	nt	i
O=C(O)/C=C/c1cccc(OCc2ccccc2)c1	i	i	?	i	i	i
CCCNC(=O)N1CC2(C1)CN(C(=O)CC1CC1)[C@H](CO)c1[nH]c3cc(OC)ccc3c12	i	i	nt	i	i	i
Cc1ccc(S(=O)(=O)c2ncccc2N)cc1	i	i	i	i	i	i
COc1ccc(S(=O)(=O)Nc2ccc3c(c2)C(=O)N([C@H](C)CO)C[C@H](C)[C@@H](CN(C)Cc2ccc(C(F)(F)F)cc2)OCCCC[C@@H](C)O3)cc1	i	i	i	i	i	i
CCOc1ccc(Nc2c3ccccc3nc3ccccc23)cc1	i	i	i	i	36.8	i
CC1(C)CC(=O)c2sc(NC(=O)Cc3cccs3)nc2C1	i	nt	i	nt	nt	nt
Cc1ccccc1S(=O)(=O)N[C@H]1CC[C@@H](CCn2cc(-c3ccc(F)cc3)nn2)O[C@@H]1CO	i	i	i	i	i	i
C[C@@H]1CN([C@H](C)CO)C(=O)CCCn2nncc2CO[C@@H]1CN(C)C(=O)Nc1ccc(F)cc1	i	i	i	i	i	i
COc1ccc(N=C2SCC(c3ccc([N+](=O)[O-])cc3)=NN2CCO)cc1	i	i	i	i	nt	i
CCN(CC)S(=O)(=O)c1ccc(C)c(NC(=O)CSc2ncc(C(F)(F)F)cc2Cl)c1	nt	nt	i	169.0	nt	i
Nc1nc(NCC2CCCO2)nc(Nc2cccc(F)c2)c1[N+](=O)[O-] (centres undefined)	nt	i	i	i	31	i
CCOc1cc(OCC)nc(S(C)(=O)=O)n1	nt	nt	i	48.7	nt	i
CO[C@@H]1CN(C)C(=O)c2ccc(NS(C)(=O)=O)cc2OC[C@H](C)N(CC2CCOCC2)C[C@@H]1C	i	i	nt	i	i	i
COc1cc2c(cc1OC)C(CSc1ccccc1C(=O)O)=NC(C)(C)C2	nt	i	i	41	i	i
Cn1cc(CC(=O)Nc2ccc(Oc3cccnc3)cc2)c2ccccc21	nt	i	i	i	nt	i
Cn1cnc2nc[nH]c2c1=S	i	i	i	i	i	i
COc1ccc(CN(C)C[C@@H]2OCCCC[C@H](C)Oc3ccc(NS(=O)(=O)c4ccc(C)cc4)cc3C(=O)N([C@@H](C)CO)C[C@@H]2C)cc1	i	i	i	i	i	i
CCOc1ncccc1C(=O)OCC(=O)NCCCc1ccccc1	i	i	i	54.0	i	i
SMILES	PGC1a acetyl inh	EWS-Fli inh	PAX8 inh HTS	INS-1E GSIS act	MLL AF4-AF9 inh	Xi reactivation
CCOC(=O)N1CCN(C(=O)COc2ccccc2OC)CC1	i	nt	nt	62	nt	nt
O=C(N[C@H]1CC[C@H](CCNS(=O)(=O)c2cccc(Cl)c2)O[C@@H]1CO)c1ccc(F)cc1	i	i	i	i	i	i
CCOC(=O)C1=C(C)N=c2s/c(=C\c3cccc(OCC(=O)O)c3)c(=O)n2C1c1ccccc1OC (centres undefined)	55	i	i	i	i	i
CCNC(=O)C1(C)CCCN1Cc1cccc(C(F)(F)F)c1 (centres undefined)	nt	i	i	44	i	i
COc1ccc(/C=C2/SC(=O)N(NS(=O)(=O)c3ccccc3)C2=S)cc1OC	i	i	nt	49	i	nt
COCC(=O)Nc1ccc2c(c1)C(=O)N(C)[C@@H]1CC[C@@H](CC(=O)NCC3CCCCC3)O[C@H]1CO2	i	i	i	i	i	i
O=C(NCc1ccccc1)[C@@]1(Cc2ccccc2)N=C(c2ccc(OCCCO)cc2)O[C@H]1c1ccccc1	i	i	nt	nt	i	nt
CS(=O)(=O)c1ccc2nc(NC(=O)Nc3ccc(Cl)c(Cl)c3)sc2c1	nt	nt	i	260	nt	i
Cc1nn(-c2ccccc2)c(N)c1N=Nc1ccccc1	nt	i	i	i	31.3	i
Cc1cc(C2=NNC(=NC3CC3)SC2)c(C)n1-c1ccccc1	nt	89	77	i	i	i
CCn1c2ccccc2c2cc(/C=N/n3cn[nH]c3=S)ccc21	42	nt	nt	nt	nt	nt
Cc1ccc(Cl)cc1Nc1nc(-c2sc(NC(=O)c3ccco3)nc2C)cs1	i	i	86	i	i	i
COc1ccc2c3c([nH]c2c1)[C@@H](CO)N(S(=O)(=O)c1cn(C)cn1)CC31CCN(CC2CCCCC2)CC1	i	i	i	i	i	i
CN1c2ccc(-c3ccc(F)cc3)cc2[C@H]2[C@H](CCN2S(=O)(=O)c2ccc(F)cc2)[C@@H]1CO	i	55	i	i	i	i
COc1ccc2c3c([nH]c2c1)[C@@H](CO)N(C(=O)Cc1ccccc1)CC31CCN(C(=O)Cc2ccccc2)CC1	i	i	nt	i	i	i
O=C(NC1CCCC1)N1CC(=O)N2[C@H](C1)[C@@H](c1ccc(/C=C/c3ccccc3)cc1)[C@@H]2CO	i	i	nt	i	25.4	i
Cc1cc(C)c2oc(-c3cccc(N)c3)nc2c1	i	i	i	nt	i	i
O=C(CCCN1C(=O)/C(=C/c2ccccc2Cl)SC1=S)N1CCCC1	i	i	i	i	i	i
COc1ccc2c3c(n(C)c2c1)[C@@H](CO)N(C(=O)NC(C)C)CC31CN(Cc2nccs2)C1	i	i	nt	i	i	i
CCCCCCCNC(=O)C1(CC2CC(c3cccc(Br)c3)=NO2)CCNCC1 (centres undefined)	i	i	80.3	nt	i	i
O=C(Nc1ccc2c(c1)[C@@H]1C[C@@H](CC(=O)N3CCc4ccccc4C3)O[C@@H](CO)[C@@H]1O2)C1CCOCC1	i	i	i	i	i	i
